Blank lines part the entries; values can stand above or below the compound they belong to. The source made the active and inactive calls. The rule behind the calls is not given here.
Experiments:
[1] = tested on: Rattus norvegicus; experiment: Toxicity in WI(Glx/BRL/Han)IGS rat assessed as body temperature at 30 mg/kg, iv; type: organism-based; design: dose 30 mg/kg, route intravenous; settings: in vivo
In short: (§1)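 Conscious female rats implanted with telemetry, given a single iv dose up to 30 mg/kg. Heart rate, systolic, diastolic and mean blood pressure, and body temperature recorded from at least 1 h before to about 24 h after dosing.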

[2] = tested on: Rattus norvegicus; experiment: Toxicity in WI(Glx/BRL/Han)IGS rat assessed as heart rate at 30 mg/kg, iv; type: organism-based; design: dose 30 mg/kg, route intravenous; settings: in vivo; in short: as §1
[3] = target: Voltage-gated inwardly rectifying potassium channel KCNH2 (Homo sapiens, UniProt Q12809); experiment: Displacement of [3H]-astemizole from human hERG expressed in HEK293 cells at 30 uM by liquid scintillation counting; type: cell-based; settings: hek293, 30 µM
Sequence of Voltage-gated inwardly rectifying potassium channel KCNH2 (Q12809 whole entry): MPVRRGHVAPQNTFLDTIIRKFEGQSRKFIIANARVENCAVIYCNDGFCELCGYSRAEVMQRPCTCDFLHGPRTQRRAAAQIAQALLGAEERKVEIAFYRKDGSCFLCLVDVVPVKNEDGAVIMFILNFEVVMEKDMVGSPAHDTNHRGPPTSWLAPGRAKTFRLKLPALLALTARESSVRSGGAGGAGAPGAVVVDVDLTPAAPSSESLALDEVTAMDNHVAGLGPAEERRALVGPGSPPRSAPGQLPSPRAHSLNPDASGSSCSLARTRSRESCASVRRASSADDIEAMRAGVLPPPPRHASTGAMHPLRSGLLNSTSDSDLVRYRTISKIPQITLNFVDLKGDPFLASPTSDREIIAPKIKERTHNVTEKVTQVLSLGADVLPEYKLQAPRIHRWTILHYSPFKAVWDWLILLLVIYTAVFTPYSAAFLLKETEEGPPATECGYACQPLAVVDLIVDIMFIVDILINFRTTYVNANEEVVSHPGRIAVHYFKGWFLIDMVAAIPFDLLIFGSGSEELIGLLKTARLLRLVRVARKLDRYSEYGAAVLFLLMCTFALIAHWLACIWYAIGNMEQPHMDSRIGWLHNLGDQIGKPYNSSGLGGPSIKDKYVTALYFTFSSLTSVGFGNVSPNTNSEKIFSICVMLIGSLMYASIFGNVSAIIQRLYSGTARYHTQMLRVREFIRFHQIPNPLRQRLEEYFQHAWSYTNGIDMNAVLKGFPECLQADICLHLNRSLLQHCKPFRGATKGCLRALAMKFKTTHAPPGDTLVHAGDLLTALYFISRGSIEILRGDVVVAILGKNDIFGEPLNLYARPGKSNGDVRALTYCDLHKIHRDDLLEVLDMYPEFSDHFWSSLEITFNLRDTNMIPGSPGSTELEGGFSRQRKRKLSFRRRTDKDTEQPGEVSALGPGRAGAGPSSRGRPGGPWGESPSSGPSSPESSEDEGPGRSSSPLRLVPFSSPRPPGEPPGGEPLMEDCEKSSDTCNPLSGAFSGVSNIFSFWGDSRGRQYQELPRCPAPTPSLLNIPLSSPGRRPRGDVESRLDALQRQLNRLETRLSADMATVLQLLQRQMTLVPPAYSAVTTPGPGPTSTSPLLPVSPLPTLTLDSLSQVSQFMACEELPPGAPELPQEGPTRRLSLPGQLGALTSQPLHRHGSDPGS

[4] = organism: Mus musculus; experiment: Inhibition of calcium-induced mPTP opening in C57/bl6 mouse liver mitochondria assessed as increase in calcium retention capacity at 0.1 to 5 uM by fluorimetry
In short: (§2)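 Male C57/bl6 liver mitochondria (0.5 mg/mL) in KCl/MOPS buffer with glutamate/malate, pH 7.4, containing 1 μM Calcium Green 5N. Compound added just before the start. CaCl2 pulses added every minute at 25 °C; extramitochondrial fluorescence (ex 505/em 535 nm) followed until mPTP opening. Dose series 0.1–5.0 μM, or given in combination with CsA; mean of three experiments.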

[5] = organism: Mus musculus; experiment: Inhibition of calcium-induced mPTP opening in C57/bl6 mouse heart mitochondria assessed as increase in calcium retention capacity at 5 uM after 2 mins by fluorimetry (reference value: 80 uM)
In short: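 Excised mouse hearts on a Langendorff apparatus, perfused 2 min with Krebs-type buffer, then 2 min with 5 μM compound in 0.1% DMSO or 0.1% DMSO alone. Hearts iced, mitochondria isolated, CRC measured with Calcium Green 5N and repeated CaCl2 pulses at 25 °C. Value is absolute calcium retained; n = 6 per group.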

[6] = tested on: Mus musculus; experiment: Increase in calcium retention capacity in C57/bl6 mouse heart mitochondria at 15 mg/kg, iv measured after 5 mins by fluorimetry (reference value: 69.8 uM); type: functional
In short: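 Mice dosed 15 mg/kg iv in the tail vein. Hearts taken 5 min later and mitochondria isolated in sucrose/Tris/EGTA/0.1% BSA buffer. CRC measured with Calcium Green 5N under CaCl2 pulses added every minute at 25 °C until mPTP opening. Value is absolute calcium retained; vehicle DMSO, n = 16 vehicle, n = 6 treated.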

[7] = Plasma concentration in New Zealand rabbit myocardial infarction model at 5 mg/kg, iv administered as bolus dose after 5 mins by LC/MS analysis; type: ADME, organism-based, Oryctolagus cuniculus; design: dose 5 mg/kg, route intravenous
In short: (§3)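 Satellite rabbits (n = 5) given the same 5 mg/kg iv bolus. Jugular blood taken into K2EDTA predose and at 5, 15, 30, 60 and 240 min post reperfusion. Plasma precipitated with ACN/H3PO4 and analysed by UPLC-MS/MS, ESI(+), MRM mode. Eight-point calibration 2.5–1000 ng/mL, LLOQ 2.5 ng/mL. Half-life by noncompartmental analysis.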

[8] = tested on: Oryctolagus cuniculus; experiment: Cardioprotective effect in New Zealand rabbit ischemia/reperfusion-induced left anterior descending coronary artery ligation myocardial infarction model assessed as ratio of area at risk to infarct area at 5 mg/kg, iv administered as bolus dose 5 min prior to reperfusion (reference value: 57.3%); type: functional, Myocardium
[9] = Plasma concentration in New Zealand rabbit myocardial infarction model at 5 mg/kg, iv administered as bolus dose after 240 mins by LC/MS analysis; type: ADME, organism-based, Oryctolagus cuniculus; design: dose 5 mg/kg, route intravenous; in short: as §3
[10] = Half life in New Zealand rabbit myocardial infarction model plasma at 5 mg/kg, iv administered as bolus dose by LC/MS analysis; type: ADME, organism-based, Oryctolagus cuniculus; design: dose 5 mg/kg, route intravenous; in short: as §3
[11] = tested on: Rattus norvegicus; experiment: Toxicity in WI(Glx/BRL/Han)IGS rat assessed as systolic blood pressure at 30 mg/kg, iv; type: organism-based, Artery; design: dose 30 mg/kg, route intravenous; settings: in vivo; in short: as §1
[12] = tested on: Rattus norvegicus; experiment: Toxicity in WI(Glx/BRL/Han)IGS rat assessed as diastolic blood pressure at 30 mg/kg, iv; type: organism-based, Artery; design: dose 30 mg/kg, route intravenous; settings: in vivo; in short: as §1
[13] = organism: Mus musculus; experiment: Inhibition of calcium-induced mPTP opening in C57/bl6 mouse liver mitochondria assessed as increase in calcium retention capacity in presence of cyclosporine A by fluorimetry; in short: as §2
[14] = tested on: Oryctolagus cuniculus; experiment: Cardioprotective effect in New Zealand rabbit ischemia/reperfusion-induced left anterior descending coronary artery ligation myocardial infarction model assessed as ratio of area at risk to infarct area at 10 mg/kg, iv administered as bolus dose 5 min prior to reperfusion (reference value: 57.3%); type: functional, Myocardium
[15] = organism: Mus musculus; experiment: Inhibition of Cacl2-induced mPTP opening in C57/bl6 mouse liver mitochondria assessed as reduction in mitochondrial swelling at 1 uM by spectrophotometry
In short: (§4)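 Male C57/bl6 liver mitochondria at 0.5 mg/mL final in KCl/MOPS/phosphate buffer with glutamate/malate, pH 7.4; compound at 1 μM added before the mitochondria. Swelling followed as the fall in A540, read every 9 s for 10 min. Inducers: CaCl2 150 μM, FCCP 50 nM, menadione 100 μM, diamide 300 μM.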

[16] = organism: Mus musculus; experiment: Inhibition of FCCP-induced mPTP opening in C57/bl6 mouse liver mitochondria assessed as reduction in mitochondrial swelling at 1 uM by spectrophotometry; in short: as §4
[17] = organism: Mus musculus; experiment: Inhibition of menadione-induced mPTP opening in C57/bl6 mouse liver mitochondria assessed as reduction in mitochondrial swelling at 1 uM by spectrophotometry; in short: as §4
[18] = organism: Mus musculus; experiment: Inhibition of diamide-induced mPTP opening in C57/bl6 mouse liver mitochondria assessed as reduction in mitochondrial swelling at 1 uM by spectrophotometry; in short: as §4
[19] = target: Sodium-dependent noradrenaline transporter (Homo sapiens) (UniProt P23975); experiment: Displacement of antagonist radioligand from human NET at 10 uM
Sequence of Sodium-dependent noradrenaline transporter (Homo sapiens) (P23975 whole entry): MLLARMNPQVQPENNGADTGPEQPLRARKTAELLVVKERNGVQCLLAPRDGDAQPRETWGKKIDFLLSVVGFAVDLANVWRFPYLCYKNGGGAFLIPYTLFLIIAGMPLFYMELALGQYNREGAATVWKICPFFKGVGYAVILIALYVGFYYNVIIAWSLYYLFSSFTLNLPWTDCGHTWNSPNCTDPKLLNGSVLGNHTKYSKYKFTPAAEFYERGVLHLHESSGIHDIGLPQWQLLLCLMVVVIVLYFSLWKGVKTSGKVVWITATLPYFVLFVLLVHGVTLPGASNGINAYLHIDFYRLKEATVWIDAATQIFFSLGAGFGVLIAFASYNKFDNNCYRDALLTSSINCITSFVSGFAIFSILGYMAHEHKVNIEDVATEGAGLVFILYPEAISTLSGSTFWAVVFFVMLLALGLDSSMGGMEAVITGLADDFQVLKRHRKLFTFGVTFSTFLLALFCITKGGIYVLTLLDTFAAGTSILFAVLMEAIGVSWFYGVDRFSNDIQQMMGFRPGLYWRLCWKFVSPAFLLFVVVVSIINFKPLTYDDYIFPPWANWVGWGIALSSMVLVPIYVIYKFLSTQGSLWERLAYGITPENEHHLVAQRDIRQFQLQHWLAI
In short: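 Single 10 μM concentration tested in a receptor/enzyme diversity panel, read as displacement of a target-specific radioligand.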

inhibition [4]: Dose-dependent effect
INH [5]: 125 µM
concentration at 5 min [7]: 4800 nM
concentration at 4 h [9]: 20 nM
half-life [10]: 30 min
inhibition [13]: Active
Structure (SMILES): O=C(/C=C/c1ccc(F)c(O)c1)Nc1cccc2ccccc12
Activity [1]: Non-toxic
Activity [2]: Non-toxic
Activity [3]: Not Active
Activity [6]: 108.4 µM
Activity [8]: 30.9%
Activity [11]: Non-toxic
Activity [12]: Non-toxic

Structure (SMILES): C/C=C/C[C@@H](C)[C@@H](O)[C@H]1C(=O)N[C@@H](CC)C(=O)N(C)CC(=O)N(C)[C@@H](CC(C)C)C(=O)N[C@@H](C(C)C)C(=O)N(C)[C@@H](CC(C)C)C(=O)N[C@@H](C)C(=O)N[C@H](C)C(=O)N(C)[C@@H](CC(C)C)C(=O)N(C)[C@@H](CC(C)C)C(=O)N(C)[C@@H](C(C)C)C(=O)N1C [CYCLOSPORINE]
Activity [14]: 32.6%

inhibition [15]: Active
inhibition [16]: Active
inhibition [17]: Active
inhibition [18]: Active
inhibition [19]: > 50%
Structure (SMILES): COc1ccc(/C=C/C(=O)Nc2cccc(Cl)c2)cc1O

Reference: ChEMBL document CHEMBL3286316, “Cinnamic anilides as new mitochondrial permeability transition pore inhibitors endowed with ischemia-reperfusion injury protective effect in vivo” (J Med Chem, 2014)
